Assay [1] relates to U-937. The assay is described as follows: Effect on alpha tubulin acetylation in U937 cells at 5 uM after 24 hrs by Western blot analysis. As to conditions: Homo sapiens. It is filed as functional, cell-based. A general note: A western blot detects proteins with antibodies after separation by electrophoresis.
Assay [2] deals with U-937. Put plainly: Effect on alpha tubulin acetylation in U937 cells at 1 uM after 24 hrs by Western blot analysis. It is filed as functional, cell-based. To be noted: Homo sapiens.
Assay [3] concerns U-937. Put plainly: Effect on granulocyte differentiation in U937 cells assessed as CD11c expression after 30 hrs. Type of assay: functional, Homo sapiens. Put shortly:
(§1)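 U937 cells were stained with phycoerythrine-conjugated anti-CD11c for 30 min at 4 °C in the dark, with PE-mouse IgG1 as the staining control. Cells were washed in PBS, taken up in PBS with 0.25 µg/mL propidium iodide and analysed by FACS. PI-positive cells were excluded.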

Assay [4] relates to U-937. The assay is described as follows: Increase in histone H3 acetylation in U937 cells at 5 uM after 24 hrs by Western blot analysis. Type of assay: cell-based. To be noted: Homo sapiens.
In assay [5] the test system is U-937. The assay is described as follows: Induction of apoptosis in U937 cells after 30 hrs by FACS analysis. Type of assay: functional, cell-based. To be noted: Homo sapiens. Put shortly: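 U937 cells in supplemented RPMI were exposed 30 h to compounds dissolved in DMSO (1 or 5 µM). Apoptosis was scored by flow cytometry as the percentage of active caspase 3-positive cells, as the mean of independent duplicates.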
Background: In flow cytometry, cells or beads pass a laser one at a time.

For assay [6], the target named is T1, Histone deacetylase 1 (Homo sapiens, UniProt Q13547). Put plainly: Inhibition of HDAC1. Put shortly: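 Purified recombinant HDAC1 was incubated with the acetyl-lysine Fluor de Lys substrate, with or without inhibitor. Developer then released a fluorophore, read by fluorimetry. Four scalar concentrations were tested in quadruplicate to derive the IC50.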
Assay [7] concerns the target T1, Histone deacetylase 1. Put plainly: Inhibition of HDAC1 at 5 uM.
Assay [8] has as its system U-937. The assay is described as follows: Effect on granulocyte differentiation in U937 cells assessed as CD11c expression at 5 uM after 30 hrs. It is filed as functional, cell-based. As to conditions: Homo sapiens. Put shortly: as §1
A further assay concerns the target Histone deacetylase 4 (Homo sapiens, UniProt P56524). Put plainly: Inhibition of HDAC4. In outline:
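HDAC4 catalytic fragment (aa 627-1085, C-terminal GST tag, baculovirus-expressed) was used at 2 µg per assay with 1-2 h enzymatic incubation in the fluorimetric deacetylase assay. Four scalar concentrations were tested in quadruplicate, and the IC50 was calculated from fluorescence.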

In assay [9] the test system is U-937. The assay is described as follows: Effect on cell cycle analysis in U937 cells assessed as accumulation at G1 phase after 30 hrs. It is filed as functional, cell-based. To be noted: Homo sapiens. In outline: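 U937 cells grown in RPMI with 10% FCS, antibiotics, 10 mM HEPES and 2 mM glutamine at 200 000 cells/mL, then treated 30 h with compounds in DMSO (1 or 5 µM). 2.5 × 10⁵ cells in hypotonic buffer (0.1% Triton X-100, 0.1% sodium citrate, 50 µg/mL propidium iodide, RNAse A), 30 min in the dark. DNA content by flow cytometry; run at least twice.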

Activity calls are given as the source filed them. The rule behind the calls is not given here. Some results are limits rather than exact numbers.

14 compounds from ChEMBL document CHEMBL1139873, “Bispyridinium dienes: histone deacetylase inhibitors with selective activities” (J Med Chem, 2007) can be followed below.

T1 sequence (Q13547 whole entry): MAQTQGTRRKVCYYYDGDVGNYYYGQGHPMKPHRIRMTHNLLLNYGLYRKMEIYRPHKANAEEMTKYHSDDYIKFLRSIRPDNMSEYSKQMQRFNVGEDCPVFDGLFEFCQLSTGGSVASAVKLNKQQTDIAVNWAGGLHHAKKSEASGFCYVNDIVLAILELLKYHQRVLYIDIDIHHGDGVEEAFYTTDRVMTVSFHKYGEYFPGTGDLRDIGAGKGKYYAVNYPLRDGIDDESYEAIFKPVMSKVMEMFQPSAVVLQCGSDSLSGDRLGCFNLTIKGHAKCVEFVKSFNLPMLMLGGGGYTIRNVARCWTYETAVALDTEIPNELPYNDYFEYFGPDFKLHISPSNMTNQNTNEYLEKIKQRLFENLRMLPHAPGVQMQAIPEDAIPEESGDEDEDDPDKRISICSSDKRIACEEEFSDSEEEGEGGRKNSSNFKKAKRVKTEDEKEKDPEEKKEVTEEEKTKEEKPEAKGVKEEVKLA
Chain of Histone deacetylase 4 (P56524 whole entry, the tested form may be a part): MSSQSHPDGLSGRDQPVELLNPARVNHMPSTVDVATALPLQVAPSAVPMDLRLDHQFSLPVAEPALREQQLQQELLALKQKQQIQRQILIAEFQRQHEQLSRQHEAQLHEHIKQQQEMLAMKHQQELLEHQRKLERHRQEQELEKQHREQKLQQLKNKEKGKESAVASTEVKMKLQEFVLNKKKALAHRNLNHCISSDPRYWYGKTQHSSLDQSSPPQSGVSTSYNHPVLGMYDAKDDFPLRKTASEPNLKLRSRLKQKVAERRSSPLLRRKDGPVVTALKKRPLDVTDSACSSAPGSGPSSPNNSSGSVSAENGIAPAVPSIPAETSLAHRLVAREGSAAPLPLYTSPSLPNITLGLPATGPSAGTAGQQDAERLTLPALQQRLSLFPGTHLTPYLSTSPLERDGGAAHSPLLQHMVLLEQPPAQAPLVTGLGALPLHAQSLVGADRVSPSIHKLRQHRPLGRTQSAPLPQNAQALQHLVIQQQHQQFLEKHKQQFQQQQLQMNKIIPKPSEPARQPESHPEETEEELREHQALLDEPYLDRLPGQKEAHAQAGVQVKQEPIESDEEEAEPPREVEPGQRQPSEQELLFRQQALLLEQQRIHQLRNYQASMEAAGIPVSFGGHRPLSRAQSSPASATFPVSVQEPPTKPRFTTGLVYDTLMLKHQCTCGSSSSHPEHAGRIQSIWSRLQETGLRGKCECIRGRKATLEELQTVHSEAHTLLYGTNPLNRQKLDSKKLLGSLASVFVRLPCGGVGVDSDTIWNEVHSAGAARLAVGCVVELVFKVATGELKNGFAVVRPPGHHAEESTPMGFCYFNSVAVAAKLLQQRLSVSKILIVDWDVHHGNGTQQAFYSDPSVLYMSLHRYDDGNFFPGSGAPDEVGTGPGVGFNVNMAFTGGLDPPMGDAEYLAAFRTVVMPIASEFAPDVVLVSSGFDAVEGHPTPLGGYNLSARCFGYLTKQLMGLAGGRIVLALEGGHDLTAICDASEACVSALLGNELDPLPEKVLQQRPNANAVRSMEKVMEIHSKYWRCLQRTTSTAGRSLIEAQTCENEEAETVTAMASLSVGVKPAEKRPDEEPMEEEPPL

With `c1cc2c[n+](c1)CCCCCCCCCCCCc1ccc[n+](c1)CCCCCCCCCCC2`, the result with U-937 [1] and in the assay on U-937 [2] was inactive.
Consider `C=CCCCCCC[n+]1cccc(CCCCCCCCCCCCC[n+]2cccc(CCCC=C)c2)c1.[Cl-].[I-]`, for which, in the assay with U-937 [3], the Activity amounted to 30%. For the same compound, the outcome in the assay on U-937 [4] and in the assay on U-937 [5] was Active. Further, the outcome with U-937 [1] and in the assay with U-937 [2] was inactive.
For the compound `c1cc2c[n+](c1)CCCCCCCCCCCCCc1ccc[n+](c1)CCCCCCCCCCCC2`, in the assay with U-937 [4], the result was Active. Also, the outcome in the assay with U-937 [1] and in the assay on U-937 [2] was inactive.
On to `c1cc2c[n+](c1)CCCCCCCCCCCCCCc1ccc[n+](c1)CCCCCCCCCCCC2`, for which the outcome in the assay on U-937 [1] and with U-937 [2] was inactive.
As for `C=CCCCCCCc1ccc[n+](CCCCCCCCCCCCc2ccc[n+](CCCCCCC=C)c2)c1.[Cl-].[I-]`, in the assay with U-937 [3], the Activity was determined as 30%. The result with U-937 [4] and in the assay with U-937 [5] was Active. Also, the outcome with U-937 [1] and with U-937 [2] was inactive.
With `C=CCCCCCC[n+]1cccc(CCCCCCCCCCCC[n+]2cccc(CCCCC=C)c2)c1.[Cl-].[I-]`, the Activity in the assay with U-937 [3] is listed as 30%. Further, the result in the assay with U-937 [4], on Histone deacetylase 1 [7], with U-937 [8] and in the assay with U-937 [5] was Active. Also, the outcome in the assay with U-937 [1] and in the assay with U-937 [2] was inactive. For the same compound, the values for the IC50 against Histone deacetylase 1 [6] and against Histone deacetylase 4 were 0.53 µM and over 200 µM, respectively.
Take `c1cc2c[n+](c1)CCCCCCCCCCCCCCc1ccc[n+](c1)CCCCCCCCCCCCC2`: the result in the assay on U-937 [1] and in the assay on U-937 [2] was inactive.
For the compound `O=C(CCCCCCC(=O)Nc1ccccc1)NO`, in the assay with U-937 [4], the outcome was Active. For the same compound, the result with U-937 [1] and in the assay on U-937 [2] was inactive.
As for `C=CCCCCCC[n+]1cccc(CCCCCCCCCCCC[n+]2cccc(CCCC=C)c2)c1.[Cl-].[I-]`, the outcome in the assay with U-937 [9], in the assay on U-937 [4] and in the assay on U-937 [5] was Active. The Activity with U-937 [3] was found to be 30%. Besides, the result with U-937 [1] and in the assay on U-937 [2] was inactive. Besides, the IC50 (usually the concentration that gives 50% inhibition) at Histone deacetylase 1 [6] came to 1.88 µM; on Histone deacetylase 4, 0.54 µM.
Regarding `c1cc2c[n+](c1)CCCCCCCCCCCCc1ccc[n+](c1)CCCCCCCCCCCC2`, the result in the assay on U-937 [1] and with U-937 [2] was inactive.
On to `Nc1ccccc1NC(=O)c1ccc(CNC(=O)OCc2cccnc2)cc1`, for which the result with U-937 [4] was Active. In addition, the result with U-937 [1] and in the assay with U-937 [2] was inactive.
`C=CCCCCCC[n+]1cccc(CCCCCCCCCCCCC[n+]2cccc(CCCCC=C)c2)c1`: the outcome in the assay with U-937 [4] and in the assay with U-937 [5] was Active. For the same compound, the result with U-937 [1] and in the assay with U-937 [2] was inactive.
Regarding `C=CCCCCCCc1ccc[n+](CCCCCCCCCCCCCc2ccc[n+](CCCCCCC=C)c2)c1`, the outcome with U-937 [4] and with U-937 [5] was Active. Moreover, the result with U-937 [1] and with U-937 [2] was inactive.
With `c1cc2c[n+](c1)CCCCCCCCCCCCCc1ccc[n+](c1)CCCCCCCCCCC2`, the outcome with U-937 [4] was Active. Besides, the outcome in the assay with U-937 [1] and in the assay on U-937 [2] was inactive.
